PRMT1 FP inh = PRMT1 methyltransferase inhibitors, primary screen, biochemical, fluorescence polarization; Protein arginine N-methyltransferase 1 (Homo sapiens), Q99873; recombinant PRMT1, activity-based probe fluorescence polarization; inhibition, % at 2.79 µM; actives 1.3% (n = 370,000); AID 652257, 2013;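 active means inhibition above about 21% made by adding two undisclosed values, limit read from the data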
Target sequence (Q99873 whole entry, looked up): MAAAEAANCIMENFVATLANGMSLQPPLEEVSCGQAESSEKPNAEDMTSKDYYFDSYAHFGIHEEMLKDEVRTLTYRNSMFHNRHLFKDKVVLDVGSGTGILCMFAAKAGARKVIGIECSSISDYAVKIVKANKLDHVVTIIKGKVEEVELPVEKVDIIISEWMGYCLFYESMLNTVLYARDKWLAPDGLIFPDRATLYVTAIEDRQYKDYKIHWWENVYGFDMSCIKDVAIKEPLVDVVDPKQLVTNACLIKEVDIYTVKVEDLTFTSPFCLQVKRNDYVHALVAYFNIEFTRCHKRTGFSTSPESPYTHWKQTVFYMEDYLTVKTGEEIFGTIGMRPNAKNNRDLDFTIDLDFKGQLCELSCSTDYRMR
HTRA1 inhibitor = HTRA1 serine protease inhibitors, primary screen, biochemical, fluorescence polarization, HTS | recombinant HTRA1, FP-rhodamine activity-based probe | actives 0.5% (n = 340,000) | inhibition, % at 5.96 µM | Q92743; in the data active means inhibition above about 36%;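 further: 0% = enzyme with DMSO and 100% = wells lacking enzyme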
TCR CD3 inh = inhibitors of human TCR-CD3 interaction, primary screen, biochemical, fluorescence, TAMRA-labeled TCR probe. T-cell receptor (TCR). inhibition, % at 9.4 µM. actives 0.37% (n = 360,000); in the data active means inhibition above about 19%;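 further: recombinant mutant TCR 2C K166C tagged with TAMRA read by polarization; 0% = receptor in buffer alone and 100% = receptor with positive control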
SIAE primary = human SIAE inhibitors, primary screen, biochemical, fluorescence polarization, FP-Rh probe, 1536-well HTS; Sialate O-acetylesterase (Homo sapiens), Q9HAT2; SIAE FP-Rh probe binding; inhibition, % at 9.66 µM; actives 0.69% (n = 370,000);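 active means inhibition above a cutoff: mean of compounds within the control limits plus 3 SD of those, cut at about 17% in these data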;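 further: 0% = plate median of compound wells and 100% = probe without SIAE protein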
PAD4 FP inh = human PAD4 inhibitors, primary screen, biochemical, fluorescence polarization, 1536-well format; recombinant PAD4, RCA probe fluorescence polarization; inhibition, % at 6.36 µM; actives 0.41% (n = 330,000);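 active means percent inhibition above a cutoff equal to the mean of all tested compounds plus 3 SD, cut at about 15% in these data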;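 further: 0% = PAD4 with RCA probe and DMSO and 100% = probe without PAD4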
ABHD4 inh = ABHD4 inhibitors, primary screen, biochemical, fluorescence polarization, mouse; purified mABHD4, FP-Rh probe fluorescence polarization; actives 0.54% (n = 370,000); (Lyso)-N-acylphosphatidylethanolamine lipase (Mus musculus), Q8VD66; inhibition, % at 8.92 µM;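 active means inhibition exceeding the mean over every tested compound plus 3 SD, cut at about 30% in these data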;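 further: 0% = plate median of compound wells and 100% = S159A mutant with DMSO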
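System: mouse ABHD4 enzyme, wild type / Medium: HEPES pH 7.0, NaCl, Pluronic buffer / Reagent: FP-Rh activity-based fluorescent probe / Control set: S159A mutant high control, sample median low control / Detection: fluorescence polarization with parallel and perpendicular emission, 525/598 nm / Schedule: 45 min + 60 min at 25 °C / Compound dosing: 8.92 µM, single dose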
ABHD4 confirm = ABHD4 inhibitors, retest, confirmation, biochemical, fluorescence polarization, mouse | AID 720658, 2013 | actives 55% (n = 1,800) | shares compounds with ABHD4 inh | purified mABHD4, FP-Rh probe fluorescence polarization | inhibition, % at 8.92 µM;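 active means mean inhibition across replicates above the hit cutoff set in the primary screen, cut at about 30% in these data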;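 further: 0% = wild-type ABHD4 with DMSO and 100% = catalytically dead S159A mutant with DMSO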
Starred values were filed as active, the others as inactive. In the library only some 2.9% were active in any assay of this set; here they are far more common.

`Cc1ccc(C)c(OCC(O)CNC2CCCC2)c1` (centres undefined) gave PRMT1 FP inh -4, HTRA1 inhibitor 4, TCR CD3 inh 0, SIAE primary -12, PAD4 FP inh 4, ABHD4 inh 38* and ABHD4 confirm -4.
COc1cccc(-c2ccc3c(c2)[C@@H]2C[C@H]4[C@@H](CN2CC3)[C@H](C)ON4C)c1 was read as PRMT1 FP inh -4, TCR CD3 inh 1, SIAE primary 13 and ABHD4 inh 1.
Screening COc1ccc2ccccc2c1C=NNC(=O)c1cc(-c2ccc(C)c(C)c2)n[nH]1 returned PRMT1 FP inh -4, SIAE primary -31 and ABHD4 inh -71.
For CCN(CC)S(=O)(=O)c1ccc2c(c1)NC(=O)C1CCCN21 (centres undefined) the results were PRMT1 FP inh 5, HTRA1 inhibitor -7, TCR CD3 inh -9, SIAE primary -8, PAD4 FP inh -1, ABHD4 inh 31* and ABHD4 confirm 44*.
Screening CC1CCC2(CCC(=O)N2CCCO)CC1 (centres undefined) returned PRMT1 FP inh 2, SIAE primary -6 and ABHD4 inh 1.
Cc1ccc(C)c(S(=O)(=O)/N=C2\C=C(NS(=O)(=O)c3ccccc3)C(=O)c3ccccc32)c1 was read as PRMT1 FP inh 6, HTRA1 inhibitor 13, TCR CD3 inh -7, SIAE primary -4, PAD4 FP inh -2, ABHD4 inh 46* and ABHD4 confirm 58*.
`CCCOc1ccc(C(=O)NNC(=S)NC(=O)c2cc(-c3ccc(Cl)cc3)nc3ccccc23)cc1` gave PRMT1 FP inh 6, HTRA1 inhibitor 7, TCR CD3 inh -3, SIAE primary -51, PAD4 FP inh 8 and ABHD4 inh -8.
`Cc1[nH]n(-c2ncc(-c3ccccc3)s2)c(=O)c1C(c1ccc(Cl)cc1)C(C#N)C#N` (centres undefined) gave PRMT1 FP inh 6, HTRA1 inhibitor 12, TCR CD3 inh -13, SIAE primary 14, PAD4 FP inh -10, ABHD4 inh 49* and ABHD4 confirm 52*.
Cn1ccc2c(/C=C/c3ccc(F)cc3)cc3c(c21)C1CCC3C1 (centres undefined) was read as PRMT1 FP inh 3, TCR CD3 inh -1, SIAE primary 6, ABHD4 inh 45* and ABHD4 confirm 38*.
Screening CC(CCc1ccc(O)cc1)NCCc1ccc(O)c(O)c1 (centres undefined) returned PRMT1 FP inh 21, HTRA1 inhibitor 32, TCR CD3 inh -9, SIAE primary 8, PAD4 FP inh 0, ABHD4 inh 33* and ABHD4 confirm 15.
Cc1ccccc1NC(=O)Cc1nc(COC(=O)c2cccc([N+](=O)[O-])c2)cs1 was read as PRMT1 FP inh -1, HTRA1 inhibitor -7, TCR CD3 inh 8, SIAE primary 6, PAD4 FP inh 1, ABHD4 inh 54* and ABHD4 confirm 42*.
For CCCCN(C)c1c(C)nc2ccc(C(=O)Nc3cc(-c4ccccc4)ccc3OC)cn12 the results were PRMT1 FP inh 3, TCR CD3 inh 8, SIAE primary 4, ABHD4 inh 40* and ABHD4 confirm 56*.
`C=CCN(CC#CC1=CCCCC1)Cc1ccccc1` gave PRMT1 FP inh 0, SIAE primary 3 and ABHD4 inh -1.
Screening Cc1ccc(F)cc1C(=O)N(Cc1ccccn1)CC1CCCO1 (centres undefined) returned PRMT1 FP inh 5, SIAE primary 7 and ABHD4 inh 1.
